Reference: ChEMBL document CHEMBL1127031, “Development of high-affinity 5-HT3 receptor antagonists. Structure-affinity relationships of novel 1,7-annelated indole derivatives” (J Med Chem, 1993)
Values belong to the compound of their own block, whether it stands above or below them.

How the values were obtained:
[1] = molecular target: T1, Serotonin 3 (5-HT3) receptor (Rattus norvegicus, UniProt P35563+Q9JJ16); experiment: Displacement of [3H]GR-65630 binding to 5-hydroxytryptamine 3 receptor in rat brain cortical membranes; format: cell membranes, Membrane
T1 sequence (P35563 whole entry): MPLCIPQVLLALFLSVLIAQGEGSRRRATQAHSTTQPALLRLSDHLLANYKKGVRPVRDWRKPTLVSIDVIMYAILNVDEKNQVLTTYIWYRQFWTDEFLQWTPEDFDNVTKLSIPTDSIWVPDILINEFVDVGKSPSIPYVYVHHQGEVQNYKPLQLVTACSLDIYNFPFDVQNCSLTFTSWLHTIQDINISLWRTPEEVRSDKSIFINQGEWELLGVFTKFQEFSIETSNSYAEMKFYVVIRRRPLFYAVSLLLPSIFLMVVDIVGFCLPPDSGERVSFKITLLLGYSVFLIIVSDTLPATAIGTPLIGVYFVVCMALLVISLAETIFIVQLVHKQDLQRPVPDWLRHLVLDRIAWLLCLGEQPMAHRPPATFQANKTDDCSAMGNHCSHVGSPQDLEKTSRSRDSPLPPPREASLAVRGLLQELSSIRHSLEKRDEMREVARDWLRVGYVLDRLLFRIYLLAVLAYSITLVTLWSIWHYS
T1 sequence (Q9JJ16 whole entry): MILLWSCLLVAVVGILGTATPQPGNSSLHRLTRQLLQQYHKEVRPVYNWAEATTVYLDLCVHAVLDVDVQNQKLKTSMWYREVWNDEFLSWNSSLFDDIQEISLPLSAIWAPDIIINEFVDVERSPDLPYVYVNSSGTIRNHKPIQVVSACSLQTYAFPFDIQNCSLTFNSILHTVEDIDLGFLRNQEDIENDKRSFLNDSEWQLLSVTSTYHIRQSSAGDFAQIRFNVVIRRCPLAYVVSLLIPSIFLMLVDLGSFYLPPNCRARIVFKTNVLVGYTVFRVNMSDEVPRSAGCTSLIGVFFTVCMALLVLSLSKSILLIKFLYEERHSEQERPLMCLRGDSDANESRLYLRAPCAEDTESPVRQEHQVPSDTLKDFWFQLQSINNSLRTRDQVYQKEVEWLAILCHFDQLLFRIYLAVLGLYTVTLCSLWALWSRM
Summary of the method: (§1)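 Radioligand displacement on membrane preparations with glass-fibre filtration and liquid scintillation counting of tritium after overnight equilibration. Four to six test concentrations were used. IC50 came from log-probit linear regression. Ki = IC50/(1 + S/Kd), where S is the [3H]label concentration. Ki is the mean of at least three independent experiments run on different days with different membrane preparations.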

[2] = molecular target: Alpha-2A adrenergic receptor (Rattus norvegicus, UniProt P22909); experiment: The binding affinity was measured on alpha-2-adrenergic receptor using [3H]- clonidine as radioligand.
[3] = The binding affinity was measured on Na+2(BTX)brain receptor using [3H]- batrachotox as radioligand.; set-up: species or system Rattus norvegicus
D(2) dopamine receptor = D(2) dopamine receptor (Rattus norvegicus, UniProt P61169); experiment: The binding affinity was measured on dopamine receptor D2 using [3H]- spiperone as radioligand.
Mu-type opioid receptor = Mu-type opioid receptor (Rattus norvegicus, UniProt P33535); experiment: The binding affinity was measured on mu-opiate receptor using [3H]- naloxone as radioligand.
[4] = molecular target: T2, Voltage-gated L-type calcium channel (Rattus norvegicus, UniProt P22002+Q02485+P27732); experiment: Inhibition of [3H]nitrendipine binding to L-type calcium channel dihydropyridine site of rat brain
Summary of the method: (§2)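 Radioligand displacement on tissue membrane suspensions, with 4–6 concentrations of unlabeled test drug. Bound label was collected on GF/B glass-fibre filters, equilibrated overnight in scintillant, and counted for tritium. […] Ki = IC50/(1 + S/Kd), where S is the label concentration. Each value is the mean of ≥3 independent experiments on different days with different membrane preparations.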

[5] = molecular target: T2, Voltage-gated L-type calcium channel; experiment: Inhibition of [3H]D-888 binding to L-type calcium channel verapamil site of rat brain; summary of the method: as §2
[6] = The binding affinity was measured on glycine strych. ins receptor using [3H]- 5,7-diClkyn.acid as radioligand.; set-up: species or system Rattus norvegicus
Adrenergic receptor beta = Adrenergic receptor beta (Rattus norvegicus, UniProt P18090+P10608+P26255); experiment: The binding affinity was measured on beta-1,2-adrenergic receptor using [3H]- DHA as radioligand.; format: protein assay
[7] = molecular target: GABA-A receptor; anion channel; experiment: Displacement of [3H]DH-muscimol from rat GABA-A receptor; format: protein-complex assay; summary of the method: as §1
Rattus norvegicus [8] = species on record: Rattus norvegicus; experiment: The pA2 is the negative logarithm of the molar concentration of an antagonist which necessitates the doubling of the agonist dose to couteract the effect of that antagonist and restore the original response was measured in rat isolated vagus nerve test.; format: functional; details: read-out: pA2 (converted)
[9] = molecular target: Sigma non-opioid intracellular receptor 1 (Rattus norvegicus, UniProt Q9R0C9); experiment: The binding affinity was measured on sigma receptor using [3H]- (+)-3-PPP as radioligand.
D(3) dopamine receptor = D(3) dopamine receptor (Rattus norvegicus, UniProt P19020); experiment: The binding affinity was measured on dopamine receptor D3 using [3H]- spiperone as radioligand.
[10] = The binding affinity was measured on substance P as radioligand.; set-up: species or system Rattus norvegicus
[11] = molecular target: Thyrotropin-releasing hormone receptor (Rattus norvegicus, UniProt Q01717); experiment: The binding affinity was measured on TRH receptor using [3H]- MeTRH as radioligand.
Rattus norvegicus [12] = species on record: Rattus norvegicus; experiment: Dose of antagonist which inhibits the by the 2-Me-5-HT induced slowing of the heart rate by 10 beats/5 s.; format: functional
Summary of the method: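 Von Bezold-Jarisch reflex test in unrestrained conscious rats, with the compound given orally. The bradycardia (slowing of heart rate) was induced by 2-Me-5-HT. The value is the antagonist dose that reduces this slowing by 10 beats/5 s.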

[13] = molecular target: Muscarinic acetylcholine receptor M2 (Rattus norvegicus, UniProt P10980); experiment: The binding affinity was measured on muscarine M2 receptor using [3H]- N-Me-SCOPOL as radioligand.; summary of the method: as §2
[14] = molecular target: Muscarinic acetylcholine receptor M1 (Rattus norvegicus, UniProt P08482); experiment: The binding affinity was measured on muscarine M1 receptor using [3H]- pirenzepine as radioligand.
[15] = molecular target: GABA-A receptor; anion channel; experiment: Displacement of [3H]- Diazepam from rat GABA-A benzodiazepine receptor; format: protein-complex assay; summary of the method: as §1
Histamine H1 receptor = Histamine H1 receptor (Rattus norvegicus, UniProt P31390); experiment: The binding affinity was measured on histamine H1 receptor using [3H]- mepyramine as radioligand.
[16] = molecular target: Delta-type opioid receptor (Rattus norvegicus, UniProt P33533); experiment: The binding affinity was measured on delta-opiate receptor using [3H]- dadle as radioligand.
[17] = molecular target: Cholecystokinin receptor type A (Rattus norvegicus, UniProt P30551); experiment: The binding affinity was measured on cholecystokinin type A receptor using [3H]- CCK-8 as radioligand.
[18] = molecular target: Muscarinic acetylcholine receptor M3 (Rattus norvegicus, UniProt P08483); experiment: The binding affinity was measured on muscarine M3 receptor using [3H]- N-Me-SCOPOL as radioligand.
D(1A) dopamine receptor = D(1A) dopamine receptor (Rattus norvegicus, UniProt P18901); experiment: The binding affinity was measured on dopamine receptor D1 using [3H]- dopamine as radioligand.
[19] = molecular target: Gastrin/cholecystokinin type B receptor (Rattus norvegicus, UniProt P30553); experiment: The binding affinity was measured on cholecystokinin type B receptor using [3H]- CCK-8 as radioligand.
Cavia porcellus = species on record: Cavia porcellus; experiment: The pA2 is the negative logarithm of the molar concentration of an antagonist which necessitates the doubling of the agonist dose to couteract the effect of that antagonist and restore the original response was measured in guinea pig isolated ileu m test.
[20] = molecular target: Kappa-type opioid receptor (Rattus norvegicus, UniProt P34975); experiment: The binding affinity was measured on kappa-opiate receptor using [3H]- EKC as radioligand.
[21] = molecular target: Interleukin-6 receptor subunit alpha (Rattus norvegicus, UniProt P22273); experiment: The binding affinity was measured on […] receptor using [3H]- IL-6 as radioligand.; summary of the method: as §2
Histamine H3 receptor = Histamine H3 receptor (Rattus norvegicus, UniProt Q9QYN8); experiment: The binding affinity was measured on histamine H3 receptor using [3H]- N-Me-histam as radioligand.
[22] = The binding affinity was measured on melatonin receptor using [3H]- 2-iodo-melat as radioligand.
[23] = molecular target: Glutamate receptor ionotropic, NMDA 2C (Rattus norvegicus, UniProt Q00961); experiment: The binding affinity was measured on NMDA receptor using [3H]- CGS-19755 as radioligand.
Mus musculus = species on record: Mus musculus; experiment: Lowest effective dose affecting behavioral parameter in at least half of the animals.

Chain of Muscarinic acetylcholine receptor M1 (P08482 whole entry): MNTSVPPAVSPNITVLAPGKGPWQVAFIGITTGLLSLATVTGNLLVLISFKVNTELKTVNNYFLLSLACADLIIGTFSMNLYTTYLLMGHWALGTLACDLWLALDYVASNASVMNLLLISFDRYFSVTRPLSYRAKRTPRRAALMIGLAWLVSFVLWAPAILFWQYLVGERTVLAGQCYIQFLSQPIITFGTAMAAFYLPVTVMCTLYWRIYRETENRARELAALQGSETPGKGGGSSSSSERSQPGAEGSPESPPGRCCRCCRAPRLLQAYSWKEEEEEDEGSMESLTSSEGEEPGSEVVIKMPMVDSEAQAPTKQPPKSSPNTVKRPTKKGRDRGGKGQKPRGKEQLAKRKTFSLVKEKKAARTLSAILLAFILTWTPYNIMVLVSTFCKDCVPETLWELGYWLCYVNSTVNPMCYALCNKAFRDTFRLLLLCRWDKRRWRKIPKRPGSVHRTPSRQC
Chain of Glutamate receptor ionotropic, NMDA 2C (Q00961 whole entry): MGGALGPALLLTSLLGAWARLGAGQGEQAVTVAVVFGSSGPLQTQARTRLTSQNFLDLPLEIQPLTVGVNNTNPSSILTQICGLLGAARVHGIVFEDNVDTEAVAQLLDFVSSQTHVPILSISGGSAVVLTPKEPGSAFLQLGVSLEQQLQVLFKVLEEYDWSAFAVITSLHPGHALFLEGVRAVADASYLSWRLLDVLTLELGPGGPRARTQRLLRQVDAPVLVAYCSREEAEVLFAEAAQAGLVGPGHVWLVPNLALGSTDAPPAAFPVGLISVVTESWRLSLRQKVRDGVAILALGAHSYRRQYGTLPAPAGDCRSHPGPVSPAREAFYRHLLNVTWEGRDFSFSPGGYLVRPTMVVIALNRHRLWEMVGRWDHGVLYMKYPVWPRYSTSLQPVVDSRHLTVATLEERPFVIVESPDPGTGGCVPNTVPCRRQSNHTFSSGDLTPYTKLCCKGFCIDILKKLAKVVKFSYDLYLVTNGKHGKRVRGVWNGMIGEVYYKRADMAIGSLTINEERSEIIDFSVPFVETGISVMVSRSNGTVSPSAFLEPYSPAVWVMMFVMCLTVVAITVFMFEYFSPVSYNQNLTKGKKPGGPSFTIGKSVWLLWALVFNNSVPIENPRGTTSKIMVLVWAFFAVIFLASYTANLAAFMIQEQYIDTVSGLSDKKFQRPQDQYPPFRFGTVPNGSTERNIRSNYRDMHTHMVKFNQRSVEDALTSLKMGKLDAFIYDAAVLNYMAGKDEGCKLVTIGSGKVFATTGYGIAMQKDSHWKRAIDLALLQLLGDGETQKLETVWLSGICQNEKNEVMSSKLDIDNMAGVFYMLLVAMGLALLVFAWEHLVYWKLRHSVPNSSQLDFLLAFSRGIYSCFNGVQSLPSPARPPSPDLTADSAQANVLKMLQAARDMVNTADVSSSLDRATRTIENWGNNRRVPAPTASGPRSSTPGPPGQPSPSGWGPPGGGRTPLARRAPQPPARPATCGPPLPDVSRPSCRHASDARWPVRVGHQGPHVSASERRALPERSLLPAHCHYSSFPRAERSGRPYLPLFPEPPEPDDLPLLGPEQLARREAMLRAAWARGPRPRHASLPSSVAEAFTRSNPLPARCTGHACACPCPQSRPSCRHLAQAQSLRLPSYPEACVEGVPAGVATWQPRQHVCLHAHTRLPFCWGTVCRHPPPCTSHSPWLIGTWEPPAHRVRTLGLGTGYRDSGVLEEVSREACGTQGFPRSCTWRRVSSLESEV
Chain of Delta-type opioid receptor (P33533 whole entry): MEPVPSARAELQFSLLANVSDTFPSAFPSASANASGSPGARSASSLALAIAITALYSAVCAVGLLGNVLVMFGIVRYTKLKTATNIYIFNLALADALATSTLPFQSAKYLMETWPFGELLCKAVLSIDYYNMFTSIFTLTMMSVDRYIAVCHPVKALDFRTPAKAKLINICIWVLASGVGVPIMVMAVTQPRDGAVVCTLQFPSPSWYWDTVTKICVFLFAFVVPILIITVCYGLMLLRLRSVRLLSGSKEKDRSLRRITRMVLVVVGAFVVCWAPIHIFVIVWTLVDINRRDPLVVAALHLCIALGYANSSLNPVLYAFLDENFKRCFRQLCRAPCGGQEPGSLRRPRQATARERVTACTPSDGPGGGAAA
Chain of Alpha-2A adrenergic receptor (P22909 whole entry): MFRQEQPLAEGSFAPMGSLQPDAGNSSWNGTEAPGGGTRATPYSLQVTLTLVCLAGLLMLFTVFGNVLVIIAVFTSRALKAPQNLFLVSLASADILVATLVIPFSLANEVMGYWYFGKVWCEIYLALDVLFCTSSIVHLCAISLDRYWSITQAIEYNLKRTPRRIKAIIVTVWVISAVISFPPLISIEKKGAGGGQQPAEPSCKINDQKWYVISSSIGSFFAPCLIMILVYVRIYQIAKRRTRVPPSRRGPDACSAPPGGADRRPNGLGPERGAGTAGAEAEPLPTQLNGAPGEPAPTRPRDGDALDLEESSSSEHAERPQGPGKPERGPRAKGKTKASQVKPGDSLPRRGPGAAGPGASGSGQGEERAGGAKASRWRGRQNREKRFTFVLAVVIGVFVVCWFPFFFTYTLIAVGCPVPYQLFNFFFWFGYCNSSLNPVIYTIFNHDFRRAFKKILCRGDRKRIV
Chain of Gastrin/cholecystokinin type B receptor (P30553 whole entry): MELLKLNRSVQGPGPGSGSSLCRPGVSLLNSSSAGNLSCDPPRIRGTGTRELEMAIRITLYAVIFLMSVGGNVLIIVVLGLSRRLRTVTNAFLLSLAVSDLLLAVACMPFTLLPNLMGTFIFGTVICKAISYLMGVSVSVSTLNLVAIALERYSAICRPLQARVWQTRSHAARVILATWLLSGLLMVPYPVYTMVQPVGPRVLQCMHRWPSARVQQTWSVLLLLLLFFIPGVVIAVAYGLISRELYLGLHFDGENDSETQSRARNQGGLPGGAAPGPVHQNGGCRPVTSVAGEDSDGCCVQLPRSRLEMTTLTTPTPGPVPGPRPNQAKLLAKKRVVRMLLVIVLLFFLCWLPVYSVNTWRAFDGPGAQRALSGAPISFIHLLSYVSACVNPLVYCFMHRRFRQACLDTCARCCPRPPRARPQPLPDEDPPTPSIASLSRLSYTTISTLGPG
Chain of Thyrotropin-releasing hormone receptor (Q01717 whole entry): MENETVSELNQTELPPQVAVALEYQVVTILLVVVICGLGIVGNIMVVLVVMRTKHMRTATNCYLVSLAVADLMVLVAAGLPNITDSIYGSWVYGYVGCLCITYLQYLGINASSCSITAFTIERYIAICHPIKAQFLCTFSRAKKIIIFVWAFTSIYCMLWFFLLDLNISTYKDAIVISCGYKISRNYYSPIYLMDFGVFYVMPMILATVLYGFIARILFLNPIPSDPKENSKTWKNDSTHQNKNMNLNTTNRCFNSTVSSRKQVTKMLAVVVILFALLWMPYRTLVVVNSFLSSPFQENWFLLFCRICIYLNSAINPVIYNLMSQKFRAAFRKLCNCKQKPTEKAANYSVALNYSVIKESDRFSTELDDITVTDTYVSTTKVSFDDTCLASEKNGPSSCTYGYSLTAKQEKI
Chain of Kappa-type opioid receptor (P34975 whole entry): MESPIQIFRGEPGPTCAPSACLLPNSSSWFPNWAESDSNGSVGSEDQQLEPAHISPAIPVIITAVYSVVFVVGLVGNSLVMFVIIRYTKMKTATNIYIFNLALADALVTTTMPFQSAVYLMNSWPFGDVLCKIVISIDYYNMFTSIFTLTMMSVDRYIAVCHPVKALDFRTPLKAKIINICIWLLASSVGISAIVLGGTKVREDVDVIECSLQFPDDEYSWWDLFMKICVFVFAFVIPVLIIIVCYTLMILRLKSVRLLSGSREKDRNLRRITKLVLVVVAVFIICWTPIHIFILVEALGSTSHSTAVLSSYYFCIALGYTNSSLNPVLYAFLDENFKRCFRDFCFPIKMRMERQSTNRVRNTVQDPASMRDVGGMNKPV
Chain of D(2) dopamine receptor (P61169 whole entry): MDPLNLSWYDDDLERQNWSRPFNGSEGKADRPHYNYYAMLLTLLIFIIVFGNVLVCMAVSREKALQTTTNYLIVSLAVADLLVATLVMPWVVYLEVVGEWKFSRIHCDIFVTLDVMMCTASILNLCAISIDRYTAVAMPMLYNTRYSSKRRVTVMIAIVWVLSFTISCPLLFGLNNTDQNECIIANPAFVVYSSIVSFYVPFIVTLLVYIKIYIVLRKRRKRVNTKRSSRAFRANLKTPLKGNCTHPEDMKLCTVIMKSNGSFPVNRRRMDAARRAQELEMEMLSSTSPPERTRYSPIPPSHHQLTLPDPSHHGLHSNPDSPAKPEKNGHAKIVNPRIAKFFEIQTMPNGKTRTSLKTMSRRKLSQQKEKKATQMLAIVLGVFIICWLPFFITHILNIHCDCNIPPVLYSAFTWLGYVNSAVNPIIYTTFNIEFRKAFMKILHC
Chain of Sigma non-opioid intracellular receptor 1 (Q9R0C9 whole entry): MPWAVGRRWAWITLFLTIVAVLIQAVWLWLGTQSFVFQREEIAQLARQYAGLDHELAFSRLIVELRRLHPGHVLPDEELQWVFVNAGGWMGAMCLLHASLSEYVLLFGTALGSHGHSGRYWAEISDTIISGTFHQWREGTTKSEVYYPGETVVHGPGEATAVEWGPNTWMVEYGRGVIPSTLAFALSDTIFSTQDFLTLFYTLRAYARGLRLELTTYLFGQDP
Chain of D(1A) dopamine receptor (P18901 whole entry): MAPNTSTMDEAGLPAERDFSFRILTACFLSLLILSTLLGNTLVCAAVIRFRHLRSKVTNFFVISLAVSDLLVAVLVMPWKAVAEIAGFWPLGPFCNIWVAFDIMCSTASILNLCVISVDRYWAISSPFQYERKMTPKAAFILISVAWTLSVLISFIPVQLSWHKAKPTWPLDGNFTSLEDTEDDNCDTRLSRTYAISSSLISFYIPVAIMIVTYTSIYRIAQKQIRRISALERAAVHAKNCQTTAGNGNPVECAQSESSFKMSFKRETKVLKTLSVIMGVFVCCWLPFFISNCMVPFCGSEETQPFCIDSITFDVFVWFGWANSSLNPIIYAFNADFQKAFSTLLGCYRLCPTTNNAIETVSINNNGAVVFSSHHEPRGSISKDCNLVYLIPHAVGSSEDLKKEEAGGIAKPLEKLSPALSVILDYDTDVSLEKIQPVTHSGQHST

SMILES: Cc1[nH]cnc1CCC(=O)c1cn2c3c(cccc13)CCC2
Ki [1]: 0.075 nM

SMILES: Cc1nccn1CC1CCc2c(c3cccc4c3n2CCCC4)C1=O (single isomer, unassigned; (+))
Ki [1]: 0.93 nM

SMILES: Cc1nccn1CC1CCc2c(c3cccc4c3n2CC4)C1=O (racemic)
Ki [1]: 0.23 nM

SMILES: Cc1[nH]cnc1CCC(=O)c1cn(C)c2ccccc12
Ki [1]: 0.28 nM

SMILES: Cc1[nH]cnc1CCC(=O)c1cn2c3c(cccc13)CCCC2
Ki [1]: 0.33 nM

SMILES: Cc1nccn1CC1CCc2c(c3cccc4c3n2CCCCC4)C1=O (racemic)
Ki [1]: 1.1 nM

SMILES: Cc1nccn1C[C@H]1CCc2c(c3cccc4c3n2CCC4)C1=O [CILANSETRON]
Ki [2]: > 10 µM | Ki [3]: > 10 µM | Ki (D(2) dopamine receptor): > 10 µM | Ki (Mu-type opioid receptor): 8.5 µM | Ki [4]: > 10 µM | Ki [5]: 5.4 µM | Ki [6]: > 10 µM | Ki (Adrenergic receptor beta): > 10 µM | Ki [7]: > 10 µM | Kb (Rattus norvegicus [8]): 0.000115 µM | Ki [9]: 0.34 µM | Ki (D(3) dopamine receptor): > 10 µM | Ki [10]: > 10 µM | Ki [11]: > 10 µM | ED10 (Rattus norvegicus [12]): 0.026 mg/kg | Ki [13]: > 10 µM | Ki [14]: 0.91 µM | Ki [15]: > 10 µM | Ki (Histamine H1 receptor): 6.5 µM | Ki [16]: > 10 µM | Ki [17]: > 10 µM | Ki [18]: > 10 µM | Ki (D(1A) dopamine receptor): > 10 µM | Ki [19]: > 10 µM | Kb (Cavia porcellus): 0.0158 µM | Ki [20]: > 10 µM | Ki [21]: > 10 µM | Ki (Histamine H3 receptor): > 10 µM | Ki [22]: > 10 µM | Ki [23]: > 10 µM | LED (Mus musculus): 30 mg/kg

SMILES: Cc1nc[nH]c1CCC(=O)c1cn2c3c(cccc13)SCC2
Ki [1]: 0.19 nM

Ki [2]: > 10 µM | Ki (D(2) dopamine receptor): > 10 µM | Ki (Mu-type opioid receptor): 2.9 µM | Ki [4]: > 10 µM | Ki [5]: > 10 µM | Ki [6]: > 10 µM | Ki (Adrenergic receptor beta): > 10 µM | Ki [7]: > 10 µM | Ki [9]: 0.68 µM | Ki (D(3) dopamine receptor): > 10 µM | Ki [10]: > 10 µM | Ki [11]: > 10 µM | Ki [13]: > 10 µM | Ki [14]: 5.1 µM | Ki [15]: > 10 µM | Ki (Histamine H1 receptor): > 10 µM | Ki [16]: > 10 µM | Ki [17]: > 10 µM | Ki [18]: > 10 µM | Ki (D(1A) dopamine receptor): > 10 µM | Ki [19]: > 10 µM | Ki [20]: > 10 µM | Ki [21]: > 10 µM | Ki (Histamine H3 receptor): > 10 µM | Ki [22]: > 10 µM | Ki [23]: > 10 µM
SMILES: Cc1nccn1CC1CCc2c(c3ccccc3n2C)C1=O (stereo not drawn) [ONDANSETRON]
Ki [3]: > 10 µM | Kb (Rattus norvegicus [8]): 0.00102 µM | ED10 (Rattus norvegicus [12]): 0.165 mg/kg | Kb (Cavia porcellus): 0.158 µM | LED (Mus musculus): 3 mg/kg

SMILES: Cc1nccn1CC1CCc2c(c3cccc4c3n2CCS4)C1=O (racemic)
Ki [1]: 0.77 nM

SMILES: Cc1nccn1CC1CCc2c(c3cccc4c3n2CCCC4)C1=O (racemic)
Ki [1]: 0.75 nM

SMILES: Cc1nccn1CC1CCc2c(c3cccc4c3n2CCCC4)C1=O (single isomer, unassigned; (-))
Ki [1]: 0.64 nM

SMILES: Cc1nccn1CC1CCc2c(c3cccc4c3n2CCO4)C1=O (racemic)
Ki [1]: 1.3 nM
